Measurements reported in ChEMBL document CHEMBL1671715, “Depolarization, bacterial membrane composition, and the antimicrobial action of ceragenins” (2010).
Values after ≈ are worked out from the molar mass of the structure shown. Active and inactive are the calls of the source. No cut-off for these calls is given here.

How the values were obtained:
Staphylococcus aureus [1] = assay: Bactericidal activity against Staphylococcus aureus ATCC 25923 with lipid composition of 0% phosphatidylethanolamine, 67% phosphatidylglycerol and 19% cardiolipin by broth microdilution method; type: functional; details: in the assay text read “57% phosphatidylglycerol” for “67% phosphatidylglycerol”
Outline: (§1)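 Cells were incubated 24 h with incrementally varied ceragenin concentrations, then plated on tryptic soy agar. MBC is the lowest concentration completely eradicating bacteria (detection limit 10 CFU/ml).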

Klebsiella pneumoniae [2] = assay: Bactericidal activity against Klebsiella pneumoniae ATCC 13883 with lipid composition of 82% phosphatidylethanolamine, 5% phosphatidylglycerol and 6% cardiolipin by broth microdilution method; type: functional
Outline: (§2)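 MBC by broth microdilution in the Gram-negative depolarization buffer (20 mM glucose, 5 mM HEPES, pH 7.3). Cells were incubated 24 h with incrementally varied ceragenin concentrations and plated on tryptic soy agar. MBC is the lowest concentration completely eradicating bacteria (detection limit 10 CFU/ml).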

Bacillus cereus [3] = assay: Induction of cytoplasmic membrane depolarization in Bacillus cereus ATCC 11778 with lipid composition of 43% phosphatidylethanolamine, 40% phosphatidylglycerol and 17% cardiolipin at MBC by DiS-C2 dye based fluorimetric assay; type: functional
Outline: (§3)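 Overnight TSB cultures (37°C) were washed three times in 250 mM sucrose, 5 mM MgSO4, 10 mM K phosphate, pH 7.0, and diluted to A600 0.085 with 1 μM DiS-C2(5). Dye loaded 7 min at room temperature, then 7 min at 37°C. Ceragenin added with stirring at 37°C; fluorescence (ex 600/em 660 nm) read every 30 s. Depolarization at 330 s is expressed as % of the maximal fluorescence increase at 4× MBC.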

[4] = test system: Staphylococcus epidermidis; assay: Induction of cytoplasmic membrane depolarization in Staphylococcus epidermidis ATCC 35984 with lipid composition of 0% phosphatidylethanolamine, 90% phosphatidylglycerol and 1% cardiolipin at MBC by DiS-C2 dye based fluorimetric assay; type: functional; outline: as §3
Staphylococcus aureus [5] = assay: Induction of cytoplasmic membrane depolarization in Staphylococcus aureus ATCC 25923 with lipid composition of 0% phosphatidylethanolamine, 57% phosphatidylglycerol and 19% cardiolipin at MBC by DiS-C2 dye based fluorimetric assay; type: functional; outline: as §3
[6] = test system: Staphylococcus epidermidis; assay: Bactericidal activity against Staphylococcus epidermidis ATCC 35984 with lipid composition of 0% phosphatidylethanolamine, 90% phosphatidylglycerol and 1% cardiolipin by broth microdilution method; type: functional; outline: as §1
Escherichia coli [7] = assay: Bactericidal activity against Escherichia coli ATCC 25922 with lipid composition of […], 15% phosphatidylglycerol and 5% cardiolipin by broth microdilution method; type: functional; outline: as §2
Escherichia coli [8] = assay: Induction of inner membrane permeabilization of Escherichia coli ML-35p at 100 ug/ml by ONPG hydrolysis based spectrophotometric assay
Enterococcus faecalis [9] = assay: Bactericidal activity against Enterococcus faecalis ATCC 29212 with lipid composition of 0% phosphatidylethanolamine, 27% phosphatidylglycerol and 19% cardiolipin by broth microdilution method; type: functional; outline: as §1
Escherichia coli [10] = assay: Induction of outer membrane permeabilization of Escherichia coli ATCC 25922 at MBC by DiS-C2 dye based fluorimetric assay; type: functional, organism-based
Outline: (§4)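 Overnight TSB cultures (37°C), washed three times in TSB, then suspended in 20 mM glucose/5 mM HEPES, pH 7.3, at A600 0.085 with 1 μM DiS-C2(5). Equilibrated about 60 min at 37°C to a stable baseline. EDTA or ceragenin added; fluorescence (ex 600/em 660 nm) read every 30 s with stirring at 37°C. A fluorescence drop indicates outer-membrane permeabilization and dye uptake.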

Staphylococcus aureus [11] = assay: Induction of cytoplasmic membrane depolarization in Staphylococcus aureus ATCC BAA-41 with lipid composition of 0% phosphatidylethanolamine, 57% phosphatidylglycerol and 19% cardiolipin at MBC by DiS-C2 dye based fluorimetric assay; type: functional; outline: as §3
Klebsiella pneumoniae [12] = assay: Induction of outer membrane permeabilization of Klebsiella pneumoniae ATCC 13883 at MBC by DiS-C2 dye based fluorimetric assay; type: functional, organism-based; outline: as §4
Bacillus cereus [13] = assay: Bactericidal activity against Bacillus cereus ATCC 11778 with lipid composition of 43% phosphatidylethanolamine, 40% phosphatidylglycerol and 17% cardiolipin by broth microdilution method; type: functional; outline: as §1
Staphylococcus aureus [14] = assay: Bactericidal activity against methicillin-resistant Staphylococcus aureus ATCC BAA-41 with lipid composition of 0% phosphatidylethanolamine, 57% phosphatidylglycerol and 19% cardiolipin by broth microdilution method; type: functional
Outline: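 Cells were incubated 24 h with stepwise-varied ceragenin concentrations, then each sample was plated on tryptic soy agar. MBC was taken as the lowest concentration giving complete kill (detection limit 10 CFU/ml).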

Pseudomonas aeruginosa = assay: Bactericidal activity against Pseudomonas aeruginosa ATCC 27852 with lipid composition of 60% phosphatidylethanolamine, 21% phosphatidylglycerol and 11% cardiolipin by broth microdilution method; type: functional; outline: as §2
Escherichia coli [15] = assay: Induction of outer membrane permeabilization of Escherichia coli ML-35p by nitrocefin permeation based spectrophotometric assay; type: functional, organism-based
Outline: (§5)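 E. coli ML-35p grown overnight in TSB at 37°C, washed three times in 10 mM phosphate/0.1 M NaCl, pH 7.4. Diluted to 10^6 CFU/ml in the same buffer with 300 μg/ml TSB. Ceragenin or melittin 0–100 μg/ml, in duplicate. Outer membrane: 30 μM nitrocefin, A486. Inner membrane: 2.5 mM ONPG, A420. Read every 2 min for 60 min at 37°C with shaking.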

Paenibacillus polymyxa [16] = assay: Induction of cytoplasmic membrane depolarization in Bacillus polymyxa ATCC 21830 with lipid composition of 60% phosphatidylethanolamine, 3% phosphatidylglycerol and 8% cardiolipin at MBC by DiS-C2 dye based fluorimetric assay; type: functional; outline: as §3
Enterococcus faecalis [17] = assay: Induction of cytoplasmic membrane depolarization in Enterococcus faecalis ATCC 29212 with lipid composition of 0% phosphatidylethanolamine, 27% phosphatidylglycerol and 19% cardiolipin at MBC by DiS-C2 dye based fluorimetric assay; type: functional; outline: as §3
Paenibacillus polymyxa [18] = assay: Bactericidal activity against Bacillus polymyxa ATCC 21830 with lipid composition of 60% phosphatidylethanolamine, 3% phosphatidylglycerol and 8% cardiolipin by broth microdilution method; type: functional; outline: as §1
Escherichia coli [19] = assay: Induction of inner membrane permeabilization of Escherichia coli ML-35p by ONPG hydrolysis based spectrophotometric assay; type: functional, organism-based; outline: as §5

SMILES | MBC (Staphylococcus aureus [1]) | MBC (Klebsiella pneumoniae [2]) | Activity (Bacillus cereus [3]) | Activity [4] | Activity (Staphylococcus aureus [5]) | MBC [6] | MBC (Escherichia coli [7]) | Activity (Escherichia coli [8]) | MBC (Enterococcus faecalis [9]) | Activity (Escherichia coli [10]) | Activity (Staphylococcus aureus [11]) | Activity (Klebsiella pneumoniae [12]) | MBC (Bacillus cereus [13]) | MBC (Staphylococcus aureus [14]) | MBC (Pseudomonas aeruginosa) | Activity (Escherichia coli [15]) | Activity (Paenibacillus polymyxa [16]) | Activity (Enterococcus faecalis [17]) | MBC (Paenibacillus polymyxa [18]) | Activity (Escherichia coli [19])
C[C@H](CCCO)[C@H]1CC[C@H]2[C@@H]3[C@H](OCCCN)C[C@@H]4C[C@H](OCCCN)CC[C@]4(C)[C@H]3C[C@H](OCCCN)[C@]12C | 35 µg/mL (≈ 61.9 µM) | 12.5 µg/mL (≈ 22.1 µM) | 84.7% | 60.1% | 82.8% | 12 µg/mL (≈ 21.2 µM) | 10 µg/mL (≈ 17.7 µM) | inactive | 50 µg/mL (≈ 88.4 µM) | Active | 39% | Active | 7 µg/mL (≈ 12.4 µM) | 19 µg/mL (≈ 33.6 µM) | 12 µg/mL (≈ 21.2 µM) | Dose-dependent effect | 96.6% | 80.6% | 15 µg/mL (≈ 26.5 µM) | –
CC[C@H](C)[C@H](NC(=O)CN)C(=O)NCC(=O)N[C@@H](C)C(=O)N[C@H](C(=O)N[C@@H](CC(C)C)C(=O)N[C@@H](CCCCN)C(=O)N[C@H](C(=O)N[C@@H](CC(C)C)C(=O)N[C@H](C(=O)N[C@H](C(=O)NCC(=O)N[C@@H](CC(C)C)C(=O)N1CCC[C@H]1C(=O)N[C@@H](C)C(=O)N[C@@H](CC(C)C)C(=O)N[C@H](C(=O)N[C@@H](CO)C(=O)N[C@@H](Cc1c[nH]c2ccccc12)C(=O)N[C@H](C(=O)N[C@@H](CCCCN)C(=O)N[C@@H](CCCNC(=N)N)C(=O)N[C@@H](CCCCN)C(=O)N[C@@H](CCCNC(=N)N)C(=O)N[C@@H](CCC(N)=O)C(=O)N[C@@H](CCC(N)=O)C(N)=O)[C@@H](C)CC)[C@@H](C)CC)[C@@H](C)O)[C@@H](C)O)C(C)C)C(C)C | – | – | – | – | – | – | – | – | – | – | – | – | – | – | – | Active | – | – | – | –
CCCCCCCCNCCC[C@@H](C)[C@H]1CC[C@H]2[C@@H]3[C@H](OCCCN)C[C@@H]4C[C@H](OCCCN)CC[C@]4(C)[C@H]3C[C@H](OCCCN)[C@]12C | 2.5 µg/mL (≈ 3.69 µM) | 2.5 µg/mL (≈ 3.69 µM) | 86.7% | 25% | 41.5% | 1 µg/mL (≈ 1.48 µM) | 1.5 µg/mL (≈ 2.22 µM) | – | 5.5 µg/mL (≈ 8.12 µM) | – | 45.8% | – | 1 µg/mL (≈ 1.48 µM) | 2 µg/mL (≈ 2.95 µM) | 3.5 µg/mL (≈ 5.17 µM) | Dose-dependent effect | 88.4% | 74% | 2.5 µg/mL (≈ 3.69 µM) | Active
C[C@H](CCCNCCCNCCCN)[C@H]1CC[C@H]2[C@@H]3[C@H](OCCCN)C[C@@H]4C[C@H](OCCCN)CC[C@]4(C)[C@H]3C[C@H](OCCCN)[C@]12C | 49 µg/mL (≈ 72.2 µM) | – | 79.7% | 26.3% | 39.8% | 2.5 µg/mL (≈ 3.68 µM) | – | inactive | 280 µg/mL (≈ 412 µM) | – | 15.3% | – | 7 µg/mL (≈ 10.3 µM) | 28 µg/mL (≈ 41.2 µM) | – | Dose-dependent effect | 39.6% | 77.2% | 2.5 µg/mL (≈ 3.68 µM) | –
